Sampled rows, rich in hits. Any-hit rate of the full collection: about 1.4%.
Calpain2 inh = inhibitors of pig calpain II | purified calpain II, fluorogenic peptide substrate, 30 min | inhibition, % at 16 µM | 0.37% of 220,000 active;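 active means inhibition above about 50%, limit read from the data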
KLK5 inh = kallikrein 5 (human) inhibition. Q9Y337. recombinant hK5, fluorogenic AMC substrate cleavage. inhibition, % at 5 µM. 0.59% of 210,000 active. AID 873;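 active means inhibition of 40% or more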;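 further: 0% = enzyme controls without compound and 100% = no-enzyme blanks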
thrombin 1536 = inhibitors of human thrombin; P00734; alpha-thrombin, Boc-VPR-AMC fluorogenic substrate cleavage; inhibition, % at 5 µM; 0.26% of 220,000 active; AID 1046;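 active means inhibition at or above 40%; inactive means inhibition below 40%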;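 further: 0% = enzyme with no compound and 100% = wells without enzyme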
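Material: human alpha-thrombin enzyme / Medium: pH 7.5 Tris (50 mM) with NaCl 150 mM, Tween 20 0.05% / Compound: single-point dosing at 5 µM, 0.2% DMSO / Incubation: enzyme reaction carried out at room temperature / Detection: AMC fluorescence, 355/460 nm / Read-out basis: percent inhibition scaled between no-compound controls and no-enzyme blanks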
FXIIa inh = inhibitors of human coagulation factor XIIa | 0.3% of 220,000 active | purified FXIIa, Boc-QGR-AMC fluorogenic substrate, 2 h | inhibition, % at 5 µM | P00748; in the data active means inhibition above about 40%;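 further: 0% = enzyme with no compound and 100% = blank without enzyme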
FXIa inh = blocks human coagulation factor XIa protease activity; purified FXIa, Boc-Glu-Ala-Arg-AMC fluorogenic substrate; 0.14% of 220,000 active; inhibition, % at 5 µM;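 active means inhibition of at least 40%; inactive means inhibition below 40%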;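 further: fluorescence of freed AMC excited at 355 nm; 0% = enzyme without compound and 100% = no enzyme blank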
Target sequence (P03951 19-387 limits assumed): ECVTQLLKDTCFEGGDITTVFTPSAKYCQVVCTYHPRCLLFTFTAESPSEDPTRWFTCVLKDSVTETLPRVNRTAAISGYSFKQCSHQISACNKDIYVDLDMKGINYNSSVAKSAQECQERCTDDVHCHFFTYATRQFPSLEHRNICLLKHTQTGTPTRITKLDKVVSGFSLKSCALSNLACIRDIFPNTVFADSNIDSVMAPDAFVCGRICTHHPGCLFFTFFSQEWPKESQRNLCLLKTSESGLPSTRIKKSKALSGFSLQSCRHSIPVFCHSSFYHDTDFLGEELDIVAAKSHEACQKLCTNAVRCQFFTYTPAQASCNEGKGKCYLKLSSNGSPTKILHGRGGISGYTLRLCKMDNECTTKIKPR
Target sequence (P03951 388-625 limits assumed): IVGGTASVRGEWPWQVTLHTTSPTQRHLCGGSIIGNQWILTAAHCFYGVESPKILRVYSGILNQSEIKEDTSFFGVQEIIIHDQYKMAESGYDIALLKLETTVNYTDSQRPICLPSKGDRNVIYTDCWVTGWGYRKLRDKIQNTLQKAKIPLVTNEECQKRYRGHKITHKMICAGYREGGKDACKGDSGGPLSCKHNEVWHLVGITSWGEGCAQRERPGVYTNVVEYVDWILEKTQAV
* marks the source's active call; other numbers are inactive results; i = inactive; nt = no result shown.

SMILES	Calpain2 inh	KLK5 inh	thrombin 1536	FXIIa inh	FXIa inh
C/C(=N\Nc1ccc(Cl)c(C(=O)O)c1)c1cccc([N+](=O)[O-])c1	31.7	31.7	56.2*	32.3	38.8
Clc1ccc(-c2nnnn2-c2ccc(Cl)c(Cl)c2)cc1Cl	55.3*	-3.6	2.3	11.0	4.6
COC(=O)c1ccc(-n2nnnc2SCC(=O)Nc2ccccc2C(=O)OC)cc1	-8.9	-15.9	-4.3	-5.2	8.5
Oc1cccc(/C=N/N(Cc2ccccc2)c2ccccc2)c1	27.7	-5.0	-8.3	nt	-3.3
Cc1ccc(-n2c(C)cc(/C=N/NC(=O)CN(c3ccc(C)cc3C)S(C)(=O)=O)c2C)cc1	-232.3	42.4*	27.1	30.4	21.8
O=C(c1cc2ccccc2[nH]1)N1CCOCC1	21.9	28.6	48.1*	18.0	8.8
C#CCOc1nc(Nc2cccc([N+](=O)[O-])c2)nc(OCC#C)n1	37.1	21.5	5.4	41.0*	5.2
Cc1cc(NC(=O)CSc2nnc(-c3ccncc3)n2N)ccc1Br	137.5*	-4.5	1.5	10.8	-0.8
O=C(O)CC(=O)Nc1ccccc1C(=O)O	-40.1	4.6	0.6	68.3*	15.2
Fc1ccccc1-c1ccc(/C=N/Nc2nc3ccccc3[nH]2)o1	-9.8	-14.8	-7.1	5.5	0.1
Cc1nn(-c2ccccc2)c(C)c1/C=C/C(=O)OCC(=O)N(C)C1CCS(=O)(=O)C1 (stereo unspecified)	16.3	-23.9	-3.0	-5.5	-0.7
O=C(Nc1ccc(OC(=O)c2ccccc2)c(-c2nc3ccccc3s2)c1)c1ccccc1	63.8*	-16.2	1.4	13.7	3.9
Cc1cccc(C)c1N(CC(=O)Nc1cc(Cl)ccc1Oc1ccccc1)S(C)(=O)=O	52.0*	-11.1	-1.1	22.1	20.5
CC(C)n1nnc2c(=O)oc3ccccc3c21	14.0	-9.5	-3.2	5.2	-8.1
COc1ccc(Br)cc1/C=N/NC(=O)CN1CCN(Cc2ccccc2)CC1	-12.5	40.9*	-6.2	4.5	-16.8
CC(=O)Nc1ccc(S(=O)(=O)N[C@@H](C)C(=O)OCc2ccc(Cl)cc2)cc1	11.3	-24.4	-3.2	4.6	1.6
COc1cccc(C2=CC(c3ccc(OC)c(OC)c3OC)n3nnnc3N2)c1 (stereo unspecified)	31.8	-7.7	-2.2	-5.3	-5.8
COc1ccc(N2C(=O)C(CC(=O)Nc3ccccc3)N(Cc3ccccn3)C2=S)cc1 (stereo unspecified)	0.9	-7.6	-9.7	10.6	3.0
Cc1ccc(-c2cc(C(F)(F)F)n3nc(C(=O)NCCCn4ccnc4)cc3n2)cc1C	-350.0	-23.8	-2.4	22.1	21.9
Cc1[nH]c2ccccc2c1CCN(Cc1cccnc1)C(=S)Nc1ccc(F)cc1	64.1*	-1.0	-3.3	10.5	-1.2
CCNc1ccc(C(=O)OCC(=O)NC(C)c2ccccc2)cc1[N+](=O)[O-] (stereo unspecified)	-4.4	-17.2	-6.3	14.2	8.3
Nc1c(Cl)cc2c(c1Oc1ccccc1)C(=O)c1ccccc1C2=O	52.8*	-7.1	4.9	11.9	8.6
Cc1ccc(S(=O)(=O)NCC(=O)OCC(=O)Nc2ncc(Cl)cc2Cl)cc1	-85.0	3.9	8.3	71.3*	5.7
CC1CN(C(=O)CSc2ncnc3sccc23)CC(C)O1 (stereo unspecified)	0.1	0.7	-5.3	-6.1	-3.0
Cc1nc(=O)c(-c2ccccc2)c(C)n1CC1CCCO1 (stereo unspecified)	8.4	74.0*	14.8	5.3	0.2
SMILES	Calpain2 inh	KLK5 inh	thrombin 1536	FXIIa inh	FXIa inh
CC(C)(C)c1ccc(OCCNC(=S)NC(=O)c2cccnc2)cc1	24.2	2.2	-9.9	8.4	5.1
CC(NC(=O)COC(=O)CC(c1ccccc1)c1ccccc1)c1ccccc1 (stereo unspecified)	16.9	-7.7	-1.1	7.9	2.0
OC1C2(Cc3ccccc3)CN3CCN(C2)CC1(Cc1ccccc1)C3 (stereo unspecified)	nt	110.3*	2.8	-4.3	-6.1
Cn1c(CSCCOc2ccccc2)n[nH]c1=S	17.6	53.4*	-5.0	0.4	-9.2
Cc1c(NC(=O)c2cccc(-c3cc4ccccc4oc3=O)c2)cccc1-c1nc2ncccc2o1	-143.6	-4.8	4.3	2.7	9.7
Oc1ccc(/C=N/N(Cc2ccccc2)c2ccccc2)c(O)c1O	-74.7	127.5*	28.0	26.6	29.0
COCC(=O)n1nc(-c2ccccc2)nc1NCc1cccs1	-2.0	5.7	85.7*	10.5	3.1
CC(C(=O)NCc1cccnc1)N1C(=O)c2ccccc2C1=O (stereo unspecified)	-8.6	0.4	-6.8	-0.6	-8.6
CCc1cccc(CC)c1NC(=O)c1cccc(N)c1	-77.5	-20.1	45.7*	3.9	-12.7
CSc1nc(Oc2ccccc2)c2sccc2n1	54.3*	-30.3	5.6	-2.8	-16.7
COc1cc(CN(C2CCCCC2)S(=O)(=O)c2ccc(S(=O)(=O)N(C)C3CCCCC3)cc2)cc(OC)c1OC	-24.7	-9.9	1.3	12.2	8.4
O=C(O)CN1C(=O)/C(=C/c2ccc(N3CCCCC3)o2)SC1=S	19.1	45.1*	8.2	72.2*	22.9
O=C(Nc1cccc2ccccc12)N1CCN(c2ccc(F)cc2)CC1	-33.5	0.0	-6.2	9.5	-4.8
CCc1cccc(CC)c1NC(=O)c1ccccc1	-12.0	0.8	-1.6	10.9	-0.9
O=C(OCc1nnc(-c2ccc(Cl)cc2)o1)c1ccncc1	-214.5	-15.3	-11.5	3.9	-8.0
CC1(C)Cc2c(sc(NC(=O)c3ccccc3Cl)c2C(=O)O)CO1	-20.4	2.6	-8.5	5.1	-2.8
CCCCc1[nH]c(=O)c(C#N)c2c1CCCC2	19.8	-6.0	3.1	49.4*	34.1
CCOC(=O)c1[nH]c2ccccc2c1NC(=S)Nc1ccccc1	-11.4	-9.1	43.0*	14.7	6.1
CCc1ccc(C2NC(=S)NC3=C2C(=O)CC(C)(C)C3)cc1 (stereo unspecified)	-2.8	-8.2	-6.3	3.4	3.2
CCOc1ccc(S(=O)(=O)n2ccc(C)n2)c2ccccc12	26.1	49.3*	16.1	15.7	6.0
O=C(Nc1cc(=O)[nH]c2ncnn12)c1ccco1	14.5	56.6*	23.4	41.6*	22.8
COc1cc(NS(=O)(=O)c2ccc(NC(=S)NC(=O)c3sc4cc(F)ccc4c3Cl)cc2)nc(OC)n1	19.7	-13.6	-4.1	2.1	5.5
O=C(CSc1nc2[nH]ncc2c(=O)[nH]1)N1CCCCC1	19.5	36.1	47.0*	14.7	3.4
Cc1cc(/C=C(\C#N)C(=O)Nc2ccc(Cl)cc2)c(C)n1-c1ccc(N2CCOCC2)c([N+](=O)[O-])c1	-35.6	-4.5	3.5	19.8	12.2
COc1ccc(-c2n[nH]c(=S)n2-c2ccc3c(c2)OCCO3)cc1	13.6	1.8	-2.1	-0.6	-2.9
O=C(CCc1nc2ccccc2c(=O)[nH]1)OCCOc1ccc(Cl)cc1	-12.9	-3.1	-1.8	2.6	-1.8
COc1cccc(C2=CC(c3ccc(N(C)C)cc3)n3nnnc3N2)c1 (stereo unspecified)	0.5	1.4	-4.0	3.7	-1.8
Cc1ccc(C(=O)Nc2ccc(Cl)cn2)cc1S(=O)(=O)N1CCOCC1	15.8	40.8*	18.6	23.1	2.0
CCOC(=O)N1CCN(C(=O)c2oc3ccc(S(=O)(=O)N4CCOCC4)cc3c2C)CC1	10.2	-9.1	40.0*	3.2	-8.5
